High-throughput results (PubChem BioAssay)
Most compounds without a hit are left out; they make up all but 2.6% or so of the library.
CHT block: inhibitors of human choline transporter CHT; High affinity choline transporter 1 (Homo sapiens), Q9GZV3; CHT-expressing cells, membrane potential dye, choline response; hits give low values; B-score at 10 µM; 310,000 compounds, 0.86% hits; AID 488975, 2010;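 active = B-score over 3 SD under the library average, and starting fluorescence ratio not unusually high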;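 note: choline stimulus applied at its EC90 after an EC20 pre-addition; B-score computed on integrated fluorescence ratio after choline addition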
KCC2 mod: KCC2 cotransporter modulators, thallium flux, primary screen, cell-based, HEK293 KCC2, FluoZin-2 fluorescence, MLSMR; Solute carrier family 12 member 5 (Homo sapiens), Q9H2X9; KCC2 cells, thallium flux FluoZin-2 fluorescence; B-score of Tl+ flux slope (higher = more flux/activation; lower = inhibition) at 10 µM; 190,000 compounds, 2.2% hits; AID 1456, 2008;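 active = thallium flux slope and its plate-corrected score both differing from the plate sample mean at a set confidence after two filtering rounds, in either direction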;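 note: slope of fluorescence scaled to starting intensity during 10 to 20 s after thallium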
Rad51 HR inh: human RAD51 strand exchange inhibitors, primary screen, biochemical, fluorescence; DNA repair protein RAD51 homolog 1 (Homo sapiens), Q06609; hRad51 DNA strand exchange, fluorescence dequenching; inhibition, % at 10 µM; 200,000 compounds, 0.085% hits; AID 1385, 2008;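 active = inhibition above 40% at the single screening dose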;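 note: 0% = DMSO control wells and 100% = blanks with heterologous ssDNA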
Target sequence (Q06609 whole entry, looked up): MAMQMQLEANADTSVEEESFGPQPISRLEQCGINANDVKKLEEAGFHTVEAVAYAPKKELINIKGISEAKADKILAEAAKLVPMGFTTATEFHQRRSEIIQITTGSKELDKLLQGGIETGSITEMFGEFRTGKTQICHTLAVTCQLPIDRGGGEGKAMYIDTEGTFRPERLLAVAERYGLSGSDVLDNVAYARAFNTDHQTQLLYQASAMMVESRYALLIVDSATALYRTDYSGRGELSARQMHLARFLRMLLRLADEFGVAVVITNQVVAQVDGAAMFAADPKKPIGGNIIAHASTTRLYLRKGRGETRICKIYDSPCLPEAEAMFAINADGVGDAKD
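material = hRad51 filaments on single-stranded DNA | reagent = Donor/quencher-labelled 47-bp dsDNA substrate | compound = 10 µM final, single point | schedule = strand-exchange reaction 15 min at room temperature | measured by = fluorescein emission 520 nm, excitation 485 nm | read-out basis = % inhibition versus plate control and blank means | benchmarks = plate controls and plate blanks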
CHT allo act: CHT positive allosteric modulators, primary screen, cell-based, membrane potential dye, choline EC20; 310,000 compounds, 0.49% hits; B-score at 10 µM; CHT-expressing cells; hits give high values; LV-AA mutant CHT in HEK293 cells; AID 488977, 2010; High affinity choline transporter 1 (Homo sapiens), Q9GZV3;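 active = initial fluorescence not abnormally high and integrated response B-score, plate-corrected, over 3 SD above library mean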
CHT act confirm: CHT activators, confirmation, cell-based, membrane potential dye, duplicate; shares compounds with CHT allo act; CHT-expressing cells, membrane potential dye fluorescence (FDSS); % of choline EC20–EC90 response window; HEK293 expressing CHT LV-AA mutant; choline added at its EC20; activation, % at 10 µM; 2,500 compounds, 91% hits;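 active = primary screen active, with duplicate mean activation above negative control mean plus 3 SD, cut at about 11% in these data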
HEK293 MP dye: membrane potential response in parental HEK293 cells, counter-screen for CHT activator project, cell-based, membrane potential dye | shares compounds with CHT allo act | membrane potential dye fluorescence (FDSS); measured after EC20 choline addition | ratio readout change at 10 µM, hits read low | 2,500 compounds, 62% hits | AID 623908, 2012;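 active = duplicate-averaged ratio beyond 3 SD from buffer wells, up or down, though filed actives are nearly all decreases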
Numbers without * were called inactive.

COCCN1Cc2cccc(C(=O)Nc3cccnc3)c2C1=O was read as CHT block inactive, KCC2 mod -0.034, CHT allo act 6.5*, CHT act confirm 40* and HEK293 MP dye -41*.
Screening Cc1cc(N2CCC(N(C)C3CCCC3)CC2)nc2cc(O)ccc12 returned CHT block inactive, KCC2 mod 2.3, Rad51 HR inh -2, CHT allo act 12*, CHT act confirm 31* and HEK293 MP dye -73*.
Cc1ccc(S(=O)(=O)c2nc(-c3ccco3)oc2SC(C)C)cc1 was read as CHT block inactive, CHT allo act inactive, CHT act confirm 15* and HEK293 MP dye inactive.
Screening O=C(CSCc1ccc(Cl)c(Cl)c1)Nc1c[nH]c(=O)[nH]c1=O returned CHT block inactive, KCC2 mod 0.49, Rad51 HR inh 4 and CHT allo act inactive.
`CCOC(=O)c1cnc2c(OC)cccc2c1N1CCN(c2ccccc2OC)CC1` gave CHT block inactive, Rad51 HR inh 0 and CHT allo act inactive.
Screening CCOC(=O)Cn1c(=O)oc2ccc(C)cc21 returned CHT block inactive, KCC2 mod 0.88, Rad51 HR inh 22 and CHT allo act inactive.
`COc1ccc(NC(=S)N/N=C/c2cccn2Cc2ccc(F)cc2)cc1` gave CHT block inactive, KCC2 mod -0.027, Rad51 HR inh -3 and CHT allo act inactive.
`Oc1c(Br)cc(Cl)cc1C=Nc1ccc(N2CCOCC2)cc1` gave CHT block inactive, KCC2 mod -2.8, Rad51 HR inh -21 and CHT allo act inactive.
For CNC(=S)Nc1cc(S(=O)(=O)Nc2cc(Cl)ccc2Cl)ccc1N1CCCC1 the results were CHT block inactive, CHT allo act inactive, CHT act confirm 14* and HEK293 MP dye inactive.
`COc1cc2c(cc1OC)C(c1cccs1)N(C(=S)NC(C)C)CC2` (stereo unspecified) gave CHT block inactive, KCC2 mod -2.3, Rad51 HR inh -44, CHT allo act 8.7*, CHT act confirm 14* and HEK293 MP dye inactive.
Screening CC1CCCN(c2ccc([N+](=O)[O-])cc2C(=O)c2ccccc2)C1 (stereo unspecified) returned CHT block inactive, KCC2 mod -0.044, CHT allo act 7.6*, CHT act confirm 27* and HEK293 MP dye inactive.
CC(C)C(=O)N1CCN(c2ccccc2NC(=O)c2ccc(C#N)cc2F)CC1 was read as CHT block inactive, KCC2 mod -0.79, Rad51 HR inh -9, CHT allo act 7.7*, CHT act confirm 54* and HEK293 MP dye inactive.
`CCOC(=O)C1CCN(c2cc(C)nc3ccc(OC)cc23)CC1` gave CHT block inactive, KCC2 mod -0.43, Rad51 HR inh 12, CHT allo act 7.8*, CHT act confirm 42* and HEK293 MP dye -72*.
`CC(C)c1ccc(Nc2c([N+](=O)[O-])c(=O)n(C)c3ccccc23)cc1` gave CHT block inactive, KCC2 mod -2.2, Rad51 HR inh 3 and CHT allo act inactive.
`COc1cc(NS(=O)(=O)c2cc(C)ccc2OC)c(OC)cc1Cl` gave CHT block inactive, Rad51 HR inh 3 and CHT allo act inactive.
For N=c1c2c3c(sc2ncn1CCCO)CCCC3 the results were CHT block inactive, CHT allo act 9.5*, CHT act confirm 26* and HEK293 MP dye -56*.
For Cn1c(=N)n(CC(=O)c2ccc(Br)s2)c2ccccc21 the results were CHT block inactive, KCC2 mod -0.32 and CHT allo act inactive.
`Cc1ccc(N2CC(C(=O)Nc3nc4ccc(S(C)(=O)=O)cc4s3)CC2=O)cc1C` (stereo unspecified) gave CHT block inactive and CHT allo act inactive.
`OCCNc1nc(N2CCN(Cc3ccccc3)CC2)nc2ccccc12` gave CHT block inactive, KCC2 mod 0.84, Rad51 HR inh 1, CHT allo act inactive, CHT act confirm 60* and HEK293 MP dye -72*.
CCOC(=O)c1ccc2c(c1)n(CC)c(/C=C/Nc1ccccc1)[n+]2CC was read as CHT block inactive, Rad51 HR inh 8, CHT allo act inactive, CHT act confirm 32* and HEK293 MP dye -83*.
CN1CCN(c2nc3c(c(=O)[nH]c(=O)n3C)n2CCCSc2ncccn2)CC1 was read as CHT block inactive, KCC2 mod -0.098, Rad51 HR inh 4, CHT allo act 7.7*, CHT act confirm 46* and HEK293 MP dye -54*.
Screening O=C(NC(=S)Nc1ccc(N2CCCC2)cc1)c1ccccc1[N+](=O)[O-] returned CHT block inactive, KCC2 mod 0.17, Rad51 HR inh 1 and CHT allo act inactive.
For CCCCCCCCCCOC(=O)Cn1c(COc2cccc(C)c2)[n+](C)c2ccccc21 the results were CHT block inactive, CHT allo act inactive, CHT act confirm 7 and HEK293 MP dye -41*.
For COc1ccc(N2CCN(c3oc(COc4ccccc4)nc3C#N)CC2)cc1 the results were CHT block inactive, KCC2 mod -0.69, Rad51 HR inh 3, CHT allo act inactive, CHT act confirm 35* and HEK293 MP dye inactive.
`COc1ccc(N2CCN(C(C)C(=O)N(C)Cc3ccccc3)CC2)cc1` (stereo unspecified) gave CHT block inactive and CHT allo act inactive.
`O=C(c1ccccc1)C1C(=O)c2ccccc2C1=O` gave CHT block inactive, Rad51 HR inh -5 and CHT allo act inactive.
For C=CC[n+]1c(-c2ccc(OCC)cc2)csc1NNC(=O)Nc1ccccc1 the results were CHT block inactive, Rad51 HR inh -2 and CHT allo act inactive.
`COC(=O)c1ccc(N2CCN(C)CC2)c(NC(=O)c2cccnc2)c1` gave CHT block inactive, KCC2 mod 1.4, Rad51 HR inh 7, CHT allo act 10*, CHT act confirm 52* and HEK293 MP dye -101*.
For CCCCOc1ccccc1C1CC(=O)NC2=C1C(=O)CCC2 (stereo unspecified) the results were CHT block inactive, KCC2 mod 0.44, CHT allo act 11*, CHT act confirm 73* and HEK293 MP dye inactive.
Screening CN(C(=O)Cn1nc(Cl)ccc1=O)C1CCCN(Cc2ccccc2F)C1 (stereo unspecified) returned CHT block inactive and CHT allo act inactive.
